{
  "source": "ChEMBL document CHEMBL1124291",
  "about": "“New actinomycin D analogues as superior chemotherapeutic agents against primary and advanced colon tumors and colon xenografts in nude mice” (J Med Chem, 1988)",
  "key": {"[1]": {"tested_on": "B16", "assay": "in vivo Antitumor activity against B16 melanoma cells at dose 300 ug/Kg /inj measured as Mean survival time (MST)", "format": "functional, Mus musculus", "in_short": "(§1)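 BDF1 mice in groups of nine were implanted ip on day 0 with 0.2 mL of 1:5 (w/v) B16 melanoma brei; drugs were given ip. Survival is reported as median survival time in days with range, and as %ILS, with survivors counted on day 65 out of total injected.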"}, "[2]": {"tested_on": "P388", "assay": "50% inhibition of incorporation of precursor [3H]thymidine into DNA P388 cell lines", "format": "functional, cell-based", "settings": "Mus musculus, P388, 2 h"}, "[3]": {"tested_on": "MC-38", "assay": "Number of toxic deaths/number of mice in a group of non tumored mice treated in parallel with the tumor-bearing mice and observed for 100 days at a dose 0.30 mg/Kg; value given as 0/9", "format": "functional, Mus musculus", "in_short": "(§2)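 Non-tumored CDF1 mice were treated in parallel with colon 38 tumor-bearing mice: iv injections on days 1, 5 and 9, groups of nine. Deaths were counted over 100 days of observation and reported as toxic deaths / mice in group.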"}, "[4]": {"species": "Rattus norvegicus", "assay": "Percent of the SAD isolated from incubation mixture containing tumor cell homogenate(T) after 7.7 min", "format": "functional", "in_short": "(§3)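 Tritiated analogues were incubated with two systems. (T) sonicated P388 cell homogenates, 37 °C for 16 h. (M) liver microsomes from phenobarbital-induced rats, 6 h with an NADPH-generating system (glucose-6-phosphate dehydrogenase plus glucose 6-phosphate). Metabolites and water-soluble conjugates were isolated, separated by HPLC and expressed as percentages.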"}, "[5]": {"tested_on": "MC-38", "assay": "Number of toxic deaths/number of mice in a group of non tumored mice treated in parallel with the tumor-bearing mice and observed for 100 days at a dose 1. 20 mg/Kg; value given as 2/9", "format": "toxicity, cell-based", "settings": "mouse, in vivo, 2400 h", "in_short": "as §2"}, "[6]": {"tested_on": "MC-38", "assay": "Mean survival time of treated / untreated group x100. (number of over 100-day survivors/number of total mice in the group) at a dose 1.20 mg/kg", "format": "functional, Mus musculus", "settings": "dose 1.2 mg/kg", "in_short": "(§4)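 CDF1 mice were implanted sc on day 0 with colon 38 adenocarcinoma fragments (70 mg) and given iv drug on days 1, 5 and 9. %T/C = median survival of treated / untreated × 100. Number of mice surviving over 100 days / group total is given in parentheses.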"}, "[7]": {"tested_on": "MC-38", "assay": "Number of toxic deaths/number of mice in a group of non tumored mice treated in parallel with the tumor-bearing mice and observed for 100 days at a dose 0.60 mg/Kg; value given as 1/9", "format": "toxicity", "settings": "mouse, in vivo, 0.6 mg/kg, 2400 h", "in_short": "as §2"}, "[8]": {"species": "Rattus norvegicus", "assay": "The formation of adrenochrome from epinephrine in the presence of SOD(super oxide dismutase); + denotes ' Inhibited'", "format": "functional", "in_short": "(§5)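 Drug-stimulated superoxide generation with rat liver microsomal enzymes and NADPH as cofactor. NADPH oxidation was read at 340 nm. Adrenochrome formed from epinephrine was read at 480 nm, with or without superoxide dismutase. % stimulation = [(drug-stimulated rate − basal rate)/basal rate] × 100. Values are mean ± standard error of triplicate analyses.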"}, "[9]": {"species": "Mus musculus", "assay": "Percent of the SAD glucuronide and/or sulfate isolated from incubation mixture containing tumor cell homogenate(T) after 8.0, 10.5 min"}, "[10]": {"tested_on": "B16", "assay": "in vivo Antitumor activity against B16 melanoma cells at a optimal dose 300 ug/Kg /inj measured as %ILS (%increase life span)", "format": "functional", "settings": "Mus musculus", "in_short": "as §1"}, "[11]": {"tested_on": "P388 (Mus musculus)", "assay": "Percent of the protein conjugates isolated from incubation mixture containing tumor cell homogenate(T)"}, "[12]": {"tested_on": "MC-38", "assay": "Activity against advanced carcinoma C38 Tumor in CDF1 Mice at dose 0.60 mg/ kg measured as % inhibition of tumor", "format": "functional", "settings": "Mus musculus"}, "[13]": {"species": "Rattus norvegicus", "assay": "Percent of the unidentified metabolites isolated from incubation mixture containing rat microsomes", "format": "functional", "in_short": "as §3"}, "[14]": {"tested_on": "MC-38", "assay": "Activity against advanced carcinoma C38 Tumor in CDF1 Mice at dose 0.30 mg/ kg measured as % inhibition of tumor", "format": "functional", "settings": "Mus musculus"}, "[15]": {"assay": "DNA-cleaving ability expressed as % of closed circular pBR322 DNA cleaved at 10 uM conc 10 uM"}, "[16]": {"species": "Rattus norvegicus", "assay": "Percent of the SAD isolated from incubation mixture containing rat micro somes, after 20.0 min"}, "[17]": {"tested_on": "P388", "assay": "50% inhibition of incorporation precursor [14C]uridine into RNA P388 cell lines", "format": "functional, cell-based", "settings": "Mus musculus"}, "[18]": {"species": "Rattus norvegicus", "assay": "Percent of the unconverted isolated from incubation mixture containing rat microsomes", "format": "functional", "in_short": "as §3"}, "[19]": {"species": "Rattus norvegicus", "assay": "Percent of the protein conjugates isolated from incubation mixture containing rat microsomes", "format": "functional", "in_short": "as §3"}, "[20]": {"species": "Rattus norvegicus", "assay": "Stimulation of NADPH oxidation in the presence of rat liver microsomes", "format": "functional", "in_short": "as §5"}, "[21]": {"species": "Rattus norvegicus", "assay": "The formation of adrenochrome from epinephrine in the absence of SOD(super oxide dismutase)", "format": "functional", "in_short": "as §5"}, "[22]": {"tested_on": "MC-38", "assay": "Activity against advanced carcinoma C38 Tumor in CDF1 Mice at dose 1.20 mg/ kg measured as % inhibition of tumor", "format": "functional", "settings": "Mus musculus"}, "[23]": {"tested_on": "P388 (Mus musculus)", "assay": "Percent of the tissue bound conjugates isolated from incubation mixture containing tumor cell homogenate(T)"}, "[24]": {"tested_on": "P388 (Mus musculus)", "assay": "Percent of the unidentified metabolites isolated from incubation mixture containing tumor cell homogenate(T)"}, "[25]": {"species": "Rattus norvegicus", "assay": "DNA-cleaving ability expressed as % of closed circular pBR322 DNA cleaved at 100 uM conc 100 uM", "format": "functional", "in_short": "(§6)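 pBR322 DNA (200 μM nucleotides) in 10 mM Tris·HCl pH 7.8 and 50 mM NaCl, with 4 mM Na₂S₂O₄ and 100 μM FeCl₂. Incubated with drug for 1 h at 20 °C, kept air-saturated. Supercoiled and open-circular forms were separated by agarose gel electrophoresis, stained with ethidium bromide and quantitated by densitometry. % cleaved was calculated from the open- and closed-circular amounts.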"}, "[26]": {"tested_on": "P388 (Mus musculus)", "assay": "Percent of the unconverted isolated from incubation mixture containing tumor cell homogenate(T)"}, "[27]": {"species": "Rattus norvegicus", "assay": "Percent of the tissue bound conjugates isolated from incubation mixture containing rat microsomes", "format": "functional", "in_short": "as §3"}, "[28]": {"tested_on": "P388", "assay": "Antitumor activity in P388/ADR (adriamycin resistant) in male BDF1 mice measured as optimal dose at dose 0.10-1.0 mg/kg/ inj, inp"}, "[29]": {"tested_on": "HT-29", "assay": "50% inhibition of incorporationf precursor [3H]thymidine into RNA HT-29 cell lines", "format": "functional, cell-based", "settings": "Homo sapiens, HT-29, 2 h; in the assay text read “[14C]uridine” for “[3H]thymidine”", "in_short": "(§7)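 HT-29 colon carcinoma monolayers, 10^4 cells per well, five wells per concentration. Drug exposure lasted 2 h, with [³H]thymidine and [2-¹⁴C]uridine (0.5 μCi each) added for the last hour. Cells were washed, trypsinized, counted and precipitated onto glass-fiber filters with 10% TCA. Acid-precipitable radioactivity was measured. IC50 is the concentration inhibiting 50% of incorporation; data are averages of replicate experiments.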"}, "[30]": {"species": "Rattus norvegicus", "assay": "DNA-cleaving ability expressed as % of closed circular pBR322 DNA cleaved […] conc 50 uM", "format": "functional", "in_short": "as §6"}, "[31]": {"tested_on": "HT-29", "assay": "50% inhibition of incorporationf precursor [3H]thymidine into DNA HT-29 cell lines", "format": "functional, cell-based", "settings": "Homo sapiens, HT-29, 2 h", "in_short": "as §7"}, "[32]": {"tested_on": "MC-38", "assay": "Mean survival time of treated / untreated group x100. (number of over 100-day survivors/number of total mice in the group) at a dose 0.30 mg/kg", "format": "functional, Mus musculus", "settings": "dose 0.3 mg/kg", "in_short": "as §4"}, "[33]": {"tested_on": "MC-38", "assay": "Mean survival time of treated / untreated group x100. (number of over 100-day survivors/number of total mice in the group) at a dose 0.60 mg/kg", "format": "functional, Mus musculus", "settings": "dose 0.6 mg/kg", "in_short": "as §4"}, "[34]": {"tested_on": "pBR322 plasmid DNA", "assay": "DNA-cleaving ability expressed as % of closed circular pBR322 DNA cleaved […]"}},
  "data": [
    {"smiles": "Cc1c2oc3c(C)c4oc(CC(=O)NCCCCN)nc4c(C(=O)N[C@@H]4C(=O)N[C@H](C(C)C)C(=O)N5CCC[C@H]5C(=O)N(C)CC(=O)N(C)[C@@H](C(C)C)C(=O)O[C@@H]4C)c3nc-2c(C(=O)N[C@@H]2C(=O)N[C@H](C(C)C)C(=O)N3CCC[C@H]3C(=O)N(C)CC(=O)N(C)[C@@H](C(C)C)C(=O)O[C@@H]2C)c(N)c1=O", "values": [
      {"measurement": "MST", "setting": "[1]", "value": 62},
      {"measurement": "IC50", "setting": "[2]", "value": 430, "unit": "nM"},
      {"measurement": "Toxic deaths", "setting": "[3]", "value": 0},
      {"measurement": "Activity", "setting": "[4]", "value": 20, "unit": "%"},
      {"measurement": "Toxic deaths", "setting": "[5]", "value": 2},
      {"measurement": "T/C", "setting": "[6]", "value": 231, "unit": "%"},
      {"measurement": "Toxic deaths", "setting": "[7]", "value": 1},
      {"measurement": "Adrenochrome formation", "setting": "[8]", "value": "Inhibited"},
      {"measurement": "Activity", "setting": "[9]", "value": 40, "unit": "%"},
      {"measurement": "ILS at 0.3 mg/kg", "setting": "[10]", "value": 114, "unit": "%"},
      {"measurement": "Activity", "setting": "[11]", "value": 8, "unit": "%"},
      {"measurement": "inhibition in vivo at 0.6 mg/kg", "setting": "[12]", "value": 93, "unit": "%"},
      {"measurement": "Activity", "setting": "[13]", "value": 8, "unit": "%"},
      {"measurement": "inhibition in vivo at 0.3 mg/kg", "setting": "[14]", "value": 80, "unit": "%"},
      {"measurement": "Activity", "setting": "[15]", "value": 40, "unit": "%"},
      {"measurement": "Activity", "setting": "[16]", "value": 65, "unit": "%"},
      {"measurement": "IC50", "setting": "[17]", "value": 55, "unit": "nM"},
      {"measurement": "Activity", "setting": "[18]", "value": 10, "unit": "%"},
      {"measurement": "Activity", "setting": "[19]", "value": 10, "unit": "%"},
      {"measurement": "NADPH oxidation (nM min-1 (mg of protein)-1)", "setting": "[20]", "value": 87.1},
      {"measurement": "Adrenochrome formation", "setting": "[21]", "value": "22.1 nM min-1 (mg of protein)-1"},
      {"measurement": "inhibition in vivo at 1.2 mg/kg", "setting": "[22]", "value": 94, "unit": "%"},
      {"measurement": "Activity", "setting": "[23]", "value": 5, "unit": "%"},
      {"measurement": "Activity", "setting": "[24]", "value": 5, "unit": "%"},
      {"measurement": "Activity", "setting": "[25]", "value": 58, "unit": "%"},
      {"measurement": "Activity", "setting": "[26]", "value": 20, "unit": "%"},
      {"measurement": "Activity", "setting": "[27]", "value": 5, "unit": "%"},
      {"measurement": "optimal dose", "setting": "[28]", "value": 1, "unit": "mg/kg"},
      {"measurement": "IC50", "setting": "[29]", "value": 65, "unit": "nM"},
      {"measurement": "Activity", "setting": "[30]", "value": 50, "unit": "%"},
      {"measurement": "IC50", "setting": "[31]", "value": 365, "unit": "nM"},
      {"measurement": "T/C", "setting": "[32]", "value": 170, "unit": "%"},
      {"measurement": "T/C", "setting": "[33]", "value": 250, "unit": "%"},
      {"measurement": "Activity", "setting": "[34]", "value": 45, "unit": "%"}
    ]}
  ]
}
